Experimental data from PMC10840808 (Molecular cancer therapeutics, 2024).
Blank lines part the entries; values can stand above or below the substance they belong to. Ends that are not written are not given here.

What was measured:
MDA-MB-231 cells [1] = assay: qPCR gene expression; type: cell-based; settings: for expression of NANOG target genes (FABP5, POSTN, NRP2, PIN1, TAGLN) / expression of epithelial cell markers cytokeratin 18 and 19 (KRT18 and KRT19): MDA-MB-231, 7 days of treatment, n=3; for expression of NANOG target genes (FABP5, POSTN, NRP2, PIN1, TAGLN): compared to vehicle or aScr-pep
Procedure, shortened: (§1)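 Cells were treated for 7 days with test peptide, cytosolic-tail peptide alone, scrambled peptide or vehicle, then analysed by real-time qPCR for NANOG-regulated and keratin genes. CT values were normalized to GAPDH, and dissociation curves checked primer fidelity. n=3 independent experiments, each in technical triplicate; one-way ANOVA.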

NANOG = NANOG (Homo sapiens, UniProt Q9H9S0); assay: Surface plasmon resonance; type: binding
Chain of NANOG (Q9H9S0 whole entry): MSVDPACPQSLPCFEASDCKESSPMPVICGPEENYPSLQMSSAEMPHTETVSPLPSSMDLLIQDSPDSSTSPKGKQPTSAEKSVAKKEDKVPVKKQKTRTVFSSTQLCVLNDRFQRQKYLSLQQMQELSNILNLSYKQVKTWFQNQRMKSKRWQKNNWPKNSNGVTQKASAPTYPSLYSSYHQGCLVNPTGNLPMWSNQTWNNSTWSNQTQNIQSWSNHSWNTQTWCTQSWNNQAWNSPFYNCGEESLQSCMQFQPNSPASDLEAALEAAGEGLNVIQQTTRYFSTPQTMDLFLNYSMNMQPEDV
Procedure, shortened: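 Purified active NANOG at 50 μg/mL in 10 mM sodium acetate pH 4.5 was amine-coupled (EDC/NHS, ethanolamine block) to a CM5 chip, targeting 5000 RU, with an unmodified reference cell. Runs used Biacore S200 at 25°C, 1% DMSO/1x PBS-P+ at 30 μL/min. Peptide series: ≥5 concentrations, 100 nM–100 μM, plus repeat and zero. Association 180 s, dissociation 600 s, glycine pH 2.5 regeneration. KD by 1:1 Langmuir kinetics.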

FAK = FAK (Homo sapiens, UniProt Q05397); assay: Surface plasmon resonance; type: binding
Chain of FAK (Q05397 whole entry): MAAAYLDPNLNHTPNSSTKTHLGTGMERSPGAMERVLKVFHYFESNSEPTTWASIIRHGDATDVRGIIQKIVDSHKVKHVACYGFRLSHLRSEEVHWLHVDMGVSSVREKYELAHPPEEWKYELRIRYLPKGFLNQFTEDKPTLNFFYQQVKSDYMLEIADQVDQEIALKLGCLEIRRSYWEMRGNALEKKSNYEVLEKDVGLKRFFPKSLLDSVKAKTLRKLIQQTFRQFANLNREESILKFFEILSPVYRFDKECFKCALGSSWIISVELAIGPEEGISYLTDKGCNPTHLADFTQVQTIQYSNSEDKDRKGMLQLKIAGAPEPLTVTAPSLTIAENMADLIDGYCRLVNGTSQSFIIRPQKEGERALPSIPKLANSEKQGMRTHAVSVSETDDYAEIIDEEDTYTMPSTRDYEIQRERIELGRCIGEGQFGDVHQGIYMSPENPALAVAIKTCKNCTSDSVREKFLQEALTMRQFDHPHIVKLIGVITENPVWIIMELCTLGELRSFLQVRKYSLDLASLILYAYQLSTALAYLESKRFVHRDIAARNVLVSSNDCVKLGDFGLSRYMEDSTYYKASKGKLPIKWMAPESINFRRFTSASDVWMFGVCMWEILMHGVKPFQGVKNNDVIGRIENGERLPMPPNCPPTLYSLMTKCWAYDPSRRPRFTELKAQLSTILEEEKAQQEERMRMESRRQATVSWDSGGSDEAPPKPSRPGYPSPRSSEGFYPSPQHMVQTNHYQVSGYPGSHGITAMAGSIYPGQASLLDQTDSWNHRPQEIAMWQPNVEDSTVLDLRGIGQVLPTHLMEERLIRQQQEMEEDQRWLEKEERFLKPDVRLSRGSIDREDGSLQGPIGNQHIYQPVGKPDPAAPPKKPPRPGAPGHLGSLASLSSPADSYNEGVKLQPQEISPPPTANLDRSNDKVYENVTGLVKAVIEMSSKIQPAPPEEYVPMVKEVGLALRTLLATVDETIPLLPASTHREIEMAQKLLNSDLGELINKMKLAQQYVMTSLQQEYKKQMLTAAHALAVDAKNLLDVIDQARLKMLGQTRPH
Procedure, shortened: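 Biacore S200 at 25°C, with running buffer 1% DMSO/1x PBS-P+ (filtered, degassed) at 30 μL/min. FAK at 20 μg/mL in 10 mM sodium acetate pH 5.0 was amine-coupled to a CM5 chip, targeting 5000 RU, with unmodified flow cell 1 as reference. Peptide analyte: ≥5 concentrations (100 nM–100 μM) plus a repeat and a blank, multi-cycle. Association 180 s, dissociation 600 s. Regeneration with 10 mM glycine pH 2.5 for 30 s. KD from 1:1 Langmuir fit.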

HCC70 cells [2] = assay: Subcellular fractionation and immunoblotting for FAK and NANOG; type: cell-based; settings: HCC70, 10 μM, 48 h, immunoblot
Procedure, shortened: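 15×10⁶ HCC70 cells per 15 cm dish were treated 48 h with 10 μM peptide or 1% DMSO vehicle. A commercial kit gave membrane, cytoplasmic and nuclear fractions. 25 μg per fraction was run on 12% SDS-PAGE and transferred to PVDF. Blots were probed for FAK and NANOG, with HRP secondary 3 h at room temperature. Rhodamine anti-actin and Lamin A/C served as loading controls.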

[3] = test system: MDA-MB-231 luciferase-expressing tumors; type: in vivo, NSG mice; settings: endpoint tumors
Procedure, shortened: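 MDA-MB-231 cells were made luciferase-expressing by lentivirus and puromycin-selected. 1×10⁶ cells went into the right subcutaneous flank of 6-week-old female NSG mice. At palpability, mice were randomized to 50 μl intratumoral 0.1 mM peptide or vehicle (1% DMSO) every other day for 20 days. Weekly IVIS: D-luciferin 150 mg/kg IP under isoflurane, total flux. Excised tumors were fixed 3 days in 4% PFA, then sectioned and stained (H&E: 7–8 mice/group; IF: 3–4 mice/group, 3 images/mouse). One-way ANOVA.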

MDA-MB-231 = assay: Tumorsphere-initiation frequency, extreme limiting-dilution assay; type: cell-based; settings: MDA-MB-231, ELDA, compared to aScr-pep
Procedure, shortened: (§2)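 Cells were treated with vehicle, Antp alone, Antp-tagged scrambled peptide or test peptide. They were plated in duplicate rows at serial dilutions of 1–20 cells/well, one 96-well plate per condition. Medium was serum-free DMEM with 20 ng/ml bFGF, 10 ng/ml EGF, 2% B27 and 10 μg/ml insulin. After 2 weeks, wells were scored sphere-positive or negative by phase-contrast microscopy. Stem-cell frequency was computed by extreme limiting dilution analysis.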

HCC70 cells [4] = assay: qPCR gene expression; type: cell-based; settings: HCC70, 10 μM, 7 day treatment, compared to aScr-pep
Procedure, shortened: as §1

HCC70 = assay: Tumorsphere-initiation frequency, extreme limiting-dilution assay; type: cell-based; settings: HCC70, ELDA, compared to aScr-pep
Procedure, shortened: as §2

[5] = test system: MCF7 luminal breast cancer cells; assay: qPCR gene expression; type: cell-based; settings: MCF7, 7 days of treatment, n=3
Procedure, shortened: as §1

MDA-MB-231 cells [6] = assay: CellTiter-Glo proliferation; type: cell-based; settings: MDA-MB-231, increasing concentrations, 72 h
Procedure, shortened: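 MDA-MB-231 cells, grown in DMEM with 1 mM sodium pyruvate and 10% heat-inactivated FCS at 37°C and 5% CO₂, were seeded at 1,000 cells/well. They were exposed for 72 h to Antp peptide alone, test peptide or vehicle (1% DMSO in PBS). Cells were lysed with CellTiter-Glo at day 0 and at 72 h, shaken 10 min in the dark, and luminescence was read. Fold change = 72 h value / day 0 value per group.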

MDA-MB-468 = assay: Tumorsphere-initiation frequency, extreme limiting-dilution assay; type: cell-based; settings: MDA-MB-468, ELDA, compared to aScr-pep
Procedure, shortened: as §2

MCF7 = assay: as above; type: cell-based; settings: MCF7 luminal breast cancer cell line, ELDA, aScr-pep vs aCx26-pep
Procedure, shortened: as §2

[7] = SPR, 25°C, 1% DMSO/1x PBS-P+, 1:1 Langmuir, range given in words
[8] = MDA-MB-231, 10 μM, 7 day treatment, compared to aScr-pep
[9] = immunofluorescence, 3–4 mice per group

dissociation constant (KD) with NANOG (NANOG; [7]): nanomolar
dissociation constant (KD) with FAK (FAK; [7]): micromolar
Substance: Cx26 cytosolic tail: peptide fragment of the Cx26 cytosolic (C-terminal) tail, 11 amino acids (RYCSGKSKKPV-NH2)
expression of NANOG target genes (FABP5, POSTN, NRP2, PIN1, TAGLN) (MDA-MB-231 cells [1]): no significant differences
expression of epithelial cell markers cytokeratin 18 and 19 (KRT18 and KRT19) (MDA-MB-231 cells [1]): no significant differences

Substance: aCx26-pep: peptide containing the Cx26 cytosolic tail sequence tagged with an antennapedia (Antp) leader sequence (RQIKIWFQNRRMKWKKRYCSGKSKKPV-NH2)
FAK level in the nuclear fraction (HCC70 cells [2]): dramatic decreases
NANOG level in the nuclear fraction (HCC70 cells [2]): dramatic decreases
Oct4 mRNA levels (MDA-MB-231 cells [1]; [8]): significant decrease
Sox2 levels (MDA-MB-231 cells [1]; [8]): did not observe a change
expression of NANOG target genes (FABP5, POSTN, NRP2, PIN1, TAGLN) (MDA-MB-231 cells [1]): significantly decreased
expression of epithelial cell markers cytokeratin 18 and 19 (KRT18 and KRT19) (MDA-MB-231 cells [1]): significantly increased
binding to NANOG by SPR (result in words) (NANOG): did not significantly alter
Ki67 staining (proliferation marker) [3, 9]: decreased
cleaved caspase 3 staining [3, 9]: increased
vimentin staining (EMT marker) [3, 9]: decreased
percent tumor viability (H&E) ([3]; vs vehicle or aScr-pep, 7–8 mice per group): significantly decreased
tumorsphere frequency (MDA-MB-231): significantly decreased
Oct4 mRNA levels (HCC70 cells [4]): significant decrease
Sox2 levels (HCC70 cells [4]): did not observe a change
tumorsphere frequency (HCC70): significantly decreased
NANOG target gene expression [5]: did not significantly change
cytokeratin gene expression [5]: did not significantly change
cell proliferation (CellTiter-Glo) (MDA-MB-231 cells [6]): not significantly affected
binding to FAK by SPR (result in words) (FAK): did not significantly alter
tumorsphere frequency (MDA-MB-468): significantly decreased
tumorsphere frequency (MCF7): no significant difference

binding to NANOG by SPR (result in words) (NANOG): sufficient for binding
binding to FAK by SPR (result in words) (FAK): sufficient for binding
Substance: RYCSG
